This is an account of results in ChEMBL document CHEMBL4680134, “Structural optimization of natural product nordihydroguaretic acid to discover novel analogues as AcrB inhibitors” (Eur J Med Chem, 2020).

In data set [1] the target is T1, Multidrug efflux pump subunit AcrB (Escherichia coli (strain K12)) (UniProt P31224).
T1 sequence (whole entry): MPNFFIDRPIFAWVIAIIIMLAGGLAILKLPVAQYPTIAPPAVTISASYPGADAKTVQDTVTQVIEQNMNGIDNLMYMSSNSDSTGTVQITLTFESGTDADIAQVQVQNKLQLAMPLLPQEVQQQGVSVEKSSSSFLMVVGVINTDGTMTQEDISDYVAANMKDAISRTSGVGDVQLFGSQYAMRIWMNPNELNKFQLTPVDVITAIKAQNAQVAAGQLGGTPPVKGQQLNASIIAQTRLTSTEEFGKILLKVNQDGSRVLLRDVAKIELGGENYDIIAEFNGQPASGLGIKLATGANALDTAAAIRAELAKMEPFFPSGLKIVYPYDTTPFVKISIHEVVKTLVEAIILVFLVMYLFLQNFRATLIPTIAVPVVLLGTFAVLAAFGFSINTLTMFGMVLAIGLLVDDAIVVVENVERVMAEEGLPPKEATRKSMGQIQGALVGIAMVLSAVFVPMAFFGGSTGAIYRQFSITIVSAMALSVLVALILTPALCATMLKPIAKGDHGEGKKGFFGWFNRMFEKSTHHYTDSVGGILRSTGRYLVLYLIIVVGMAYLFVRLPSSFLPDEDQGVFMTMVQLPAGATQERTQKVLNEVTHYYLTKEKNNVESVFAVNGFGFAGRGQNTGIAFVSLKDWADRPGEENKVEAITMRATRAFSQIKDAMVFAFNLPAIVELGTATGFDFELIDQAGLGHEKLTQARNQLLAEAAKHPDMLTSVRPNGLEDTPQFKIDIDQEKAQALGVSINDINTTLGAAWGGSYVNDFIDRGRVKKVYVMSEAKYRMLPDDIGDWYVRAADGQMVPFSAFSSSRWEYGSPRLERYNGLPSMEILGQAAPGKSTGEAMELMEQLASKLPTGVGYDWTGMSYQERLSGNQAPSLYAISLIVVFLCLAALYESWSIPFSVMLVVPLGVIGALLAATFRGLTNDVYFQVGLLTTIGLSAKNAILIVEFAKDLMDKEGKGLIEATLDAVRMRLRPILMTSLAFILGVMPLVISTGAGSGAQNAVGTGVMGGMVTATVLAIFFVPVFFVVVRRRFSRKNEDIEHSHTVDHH
Put plainly: Inhibition of AcrB in Escherichia coli BW25113 assessed as potentiation of chloramphenicol induced antibacterial activity by measuring chloramphenicol MIC at 8 ug/ml measured after 18 hrs by checkerboard titration method (reference value: 8 ug/ml). Particulars: dose 8.0 µg/ml.

Data set [2] has as its target T1, Multidrug efflux pump subunit AcrB (Escherichia coli (strain K12)). Put plainly: Inhibition of AcrB in Escherichia coli BW25113 assessed as potentiation of tetraphenylphosphonium induced antibacterial activity by measuring tetraphenylphosphonium MIC at 8 ug/ml measured after 18 hrs by checkerboard titration method (reference value: 1024 ug/ml). Particulars: dose 8.0 µg/ml.

Data set [3] shares this target. Put plainly: Inhibition of AcrB in Escherichia coli BW25113 assessed as potentiation of chloramphenicol induced antibacterial activity by measuring chloramphenicol MIC at 256 ug/ml measured after 18 hrs by checkerboard titration method (reference value: 8 ug/ml). The following applies: dose 256.0 µg/ml.
For data set [4] the target is unchanged. Put plainly: Inhibition of AcrB in Escherichia coli BW25113 assessed as reduction in glucose-induced nile red efflux at 50 to 100 uM preincubated for 15 mins followed by nile red addition and incubated for 3 hrs in shaker in presence of CCCP by fluorimetric analysis. Particulars: dose 50-100 µM, time 195.0 min. The method, boiled down: (§1)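 Whole-cell efflux: wild-type and ΔAcrB cells preloaded with Nile Red, with or without compound, before fluorescence readings. Efflux triggered at 100 s with 0.2% glucose and followed by fluorometry. The ΔAcrB strain marks maximal accumulation. Triplicate experiments with different cell batches.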

Data set [5] shares this target. Put plainly: Inhibition of AcrB in Escherichia coli BW25113 assessed as reduction in glucose-induced nile red efflux at 100 to 200 uM preincubated for 15 mins followed by nile red addition and incubated for 3 hrs in shaker in presence of CCCP by fluorimetric analysis. Particulars: dose 100-200 µM, time 195.0 min. In outline:
as §1

The subject of data set [6] is Cell membrane. Put plainly: Induction of inner membrane permeabilization in CCCP treated wild type Escherichia coli BW25113 at 64 ug/ml measured after 10 mins by Di0C2(3) probe based fluorimetric method. Particulars: escherichia coli bw25113, 10 min, dose 64 µg/ml. In outline:
(§2)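 Cells left untreated or exposed to compound at 8-256 µg/mL for 10 min, then DiOC2(3) added and fluorescence followed to plateau. Cells re-energized with 0.5% glucose; membrane potential build-up read as fluorescence rise to plateau, then dissipated with CCCP.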

Data set [7] concerns Cell membrane. Put plainly: Induction of outer membrane permeabilization in wild type Escherichia coli BW25113 assessed as increase in nitrocefin hydrolysis at 256 ug/ml by spectrophotometry analysis. Particulars: dose 256 µg/ml. In outline: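 Outer-membrane permeability: intact E. coli treated with 10 µM CCCP to block nitrocefin efflux, then exposed to compound. Nitrocefin hydrolysis by periplasmic β-lactamase followed as increasing absorbance at 490 nm over time. Polymyxin B as permeabilizer control, untreated cells as baseline. Duplicate experiments on different days.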

In data set [8] the target is T1, Multidrug efflux pump subunit AcrB (Escherichia coli (strain K12)). Put plainly: Inhibition of AcrB in Escherichia coli BW25113 assessed as potentiation of erythromycin induced antibacterial activity by measuring fold change in erythromycin MIC at 128 ug/ml measured after 18 hrs by checkerboard titration method relative to erythromycin alone. Particulars: dose 128.0 µg/ml.

For data set [9] the target is unchanged. Put plainly: Inhibition of AcrB in Escherichia coli BW25113 assessed as potentiation of chloramphenicol induced antibacterial activity by measuring fold change in chloramphenicol MIC at 128 ug/ml measured after 18 hrs by checkerboard titration method relative to chloramphenicol alone. The following applies: dose 128.0 µg/ml.
A short description of data set [10]: Growth inhibition of Escherichia coli harboring AcrB deletion mutant at higher concentration after 18 hrs by broth microdilution assay. In outline:
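MIC determined by 96-well broth microdilution in E. coli BW25113 expressing AcrB ((+)AcrB) and an isogenic acrB-deleted strain ((-)AcrB). Used to set the compound concentrations for synergy testing that produce no direct antibacterial effect.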

In data set [11] the test system is Cell membrane. Put plainly: Induction of inner membrane permeabilization in CCCP treated wild type Escherichia coli BW25113 at 128 ug/ml measured after 10 mins by Di0C2(3) probe based fluorimetric method. Particulars: escherichia coli bw25113, 10 min, dose 128 µg/ml. The method, boiled down: as §2
The target in data set [12] is T1, Multidrug efflux pump subunit AcrB (Escherichia coli (strain K12)). Put plainly: Inhibition of AcrB in Escherichia coli BW25113 assessed as potentiation of levofloxacin induced antibacterial activity by measuring fold change in levofloxacin MIC at 32 ug/ml measured after 18 hrs by checkerboard titration method relative to levofloxacin alone. Particulars: dose 32.0 µg/ml.

Data set [13] has the same target. Put plainly: Inhibition of AcrB in Escherichia coli BW25113 assessed as potentiation of chloramphenicol induced antibacterial activity by measuring fold change in chloramphenicol MIC at 256 ug/ml measured after 18 hrs by checkerboard titration method relative to chloramphenicol alone. Particulars: dose 256.0 µg/ml.
Data set [14] has as its system Cell membrane. Put plainly: Induction of inner membrane permeabilization in CCCP treated wild type Escherichia coli BW25113 measured after 10 mins by Di0C2(3) probe based fluorimetric method. Particulars: escherichia coli bw25113, 10 min. The method, boiled down:
as §2

Activity calls are given as the source filed them. The rule behind the calls is not given here.

On to `Nc1ccccc1C(=O)NCCc1ccc(O)c(O)c1`, for which the values for the MIC in data set [1] and in data set [2] were 8 µg/mL and 1020 µg/mL, respectively.
On to `Oc1ccc(CCCCc2ccc(Br)cc2)cc1O`, for which, in data set [3], the MIC was 8 µg/mL. For the same molecule, the inhibition entry in [4] is “Active”.
With `Oc1ccc(CCCCCCCc2ccc(O)c(O)c2)cc1O`, the inhibition result in [5] is “Active”. In addition, the Activity entry in data set [6] is “Non-Toxic”. Further, the MIC in data set [3] is 8 µg/mL.
As for `Oc1ccc(CCCCCCc2ccc(O)c(O)c2)cc1O`, in data set [3], the MIC came to 8 µg/mL. Also, the inhibition entry in data set [4] was “Active”.
Take `Oc1ccc(CCCc2ccc(O)c(O)c2)cc1O`: in data set [3], the MIC worked out at 8 µg/mL. Further, the Activity entry in data set [7] was “Non-Toxic”.
In the case of `Nc1ccc(C(=O)NCCc2ccc(O)c(O)c2)cc1`, the fold change (FC) in data set [8] and in [9] was 4 in each case. Further, the MIC in data set [1] stood at 8 µg/mL; in data set [2], 1020 µg/mL.
Consider `Oc1ccc(CCCCCc2ccc(O)c(O)c2)cc1O`, for which the “growth inhibition (GI)” value in data set [10] is “Toxic”. Besides, the inhibition entry in [5] was “Active”. Besides, the Activity result in data set [11] is “Toxic”. The MIC in data set [3] is 8 µg/mL.
Take `O=C(NCCc1ccc(O)c(O)c1)c1ccccc1O`: the fold change (FC) in data set [12] was 2. The MIC in data set [1] came to 8 µg/mL; in data set [2], 1020 µg/mL. The Activity entry in [7] was “Non-Toxic”.
Turning to `O=C(NCCc1ccc(O)c(O)c1)c1ccc(O)c(O)c1`, the inhibition result in data set [5] was “Active”. Moreover, the Activity entry in data set [6] and in data set [7] was “Non-Toxic” each time. In addition, the MIC is 8 µg/mL in data set [1] and 1020 µg/mL in data set [2].
Consider `C[C@H](Cc1ccc(O)c(O)c1)[C@@H](C)Cc1ccc(O)c(O)c1` [MASOPROCOL], for which the MIC in data set [3] amounted to 2 µg/mL. Besides, the inhibition entry in data set [4] was “Active”. Further, the Activity entry in [7] is “Toxic”.
In the case of `O=C(NCCc1ccc(O)c(O)c1)c1cc(O)c(O)c(O)c1`, the fold change (FC) in data set [8] is 4; in [9], 4; in data set [12], 2. The Activity entry in data set [6] was “Non-Toxic”. Besides, the MIC in data set [1] is 4 µg/mL; in data set [2], 1020 µg/mL.
On to `Oc1ccc(CCCCc2cc(O)c(O)c(O)c2)cc1O`, for which the Activity entry in data set [11] and in data set [7] was “Non-Toxic” in each case. For the same molecule, in data set [3], the MIC came out at 1 µg/mL. Besides, the fold change (FC) in data set [13] was 8.
In the case of `O=C(NCCc1ccc(O)c(O)c1)c1ccc(Br)cc1`, the MIC was 8 µg/mL in data set [1] and 1020 µg/mL in data set [2].
For the molecule `Oc1ccc(CCCCc2ccc(O)c(O)c2)cc1O`, in data set [3], the MIC came out at 4 µg/mL.
Regarding `Oc1ccc(CCCCc2ccccc2O)cc1O`, in data set [11], the Activity result was “Toxic”. The MIC in data set [3] came out at 4 µg/mL.
In the case of `Nc1cc(N)cc(C(=O)NCCc2ccc(O)c(O)c2)c1`, the inhibition result in data set [5] was “Active”. In addition, the Activity entry in [6] was “Non-Toxic”. Moreover, the MIC in data set [1] amounted to 8 µg/mL; in data set [2], 512 µg/mL.
As for `O=C(NCCc1ccc(O)c(O)c1)c1ccc(C(F)(F)F)cc1`, the values for the MIC in data set [1] and in data set [2] were 8 µg/mL and 1020 µg/mL, respectively.
With `Cc1ccc(C(=O)NCCc2ccc(O)c(O)c2)cc1`, in data set [10], the “growth inhibition (GI)” value is reported as “Toxic”. The inhibition result in data set [4] is “Active”. Also, the figures for the MIC in data set [1] and in data set [2] were 8 µg/mL and 1020 µg/mL, respectively. The Activity entry in data set [14] is on record as “Toxic”.
Take `Oc1ccc(CCCCc2ccc(Cl)cc2)cc1O`: the MIC in data set [3] came to 16 µg/mL. For the same molecule, the inhibition entry in [4] is “Active”.
The corresponding values for `Oc1ccc(CCCCc2cc3cccc4ccc5cccc2c5c43)cc1O` are 4 µg/mL and “Active”.
